For 1 compound, IC50 results are on record in article PMC8448912 (ChemMedChem, 2021).

Assay type in all cases: cell-based
Assay [1] concerns A2780 (Ovary). The assay is described as follows: MTT antiproliferative assay, 72 h. To be noted: Homo sapiens, A2780, 72 h, read-out: IC50 values. An outline of the steps: (§1)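 Human cancer cell lines (breast MDA-MB-231 and MCF-7, ovarian A2780, colorectal Caco-2 and HT-29) exposed to test compound for 72 h. Growth measured by MTT assay. IC50 values reported as mean ± SDM, n = 3.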
In general terms: Tetrazolium assays rely on reduction of a dye to a coloured formazan, in cell work by metabolically active cells.

The subject of assay [2] is HT-29 (Colon). The assay is described as follows: MTT antiproliferative assay, 72 h. Particulars: Homo sapiens, HT-29, 72 h, read-out: IC50 values. In a few lines: as §1
Assay [3] has as its system MRC-5 (Normal lung). The assay is described as follows: MTT antiproliferative assay, 72 h. To be noted: Homo sapiens, MRC5, 72 h, read-out: IC50 values.
Assay [4] concerns Caco-2 (Colon). The assay is described as follows: MTT antiproliferative assay, 72 h. Particulars: Homo sapiens, Caco-2, 72 h, read-out: IC50 values. An outline of the steps: as §1
The subject of assay [5] is MCF-7 (Breast). The assay is described as follows: MTT antiproliferative assay, 72 h. Particulars: Homo sapiens, MCF7, 72 h, read-out: IC50 values. In a few lines:
as §1

The test system of assay [6] is panel of breast, ovarian and colorectal cancer cells. The assay is described as follows: antiproliferative activity in the panel of cell lines. To be noted: read-out: IC50 values in this screen. In a few lines: as §1
Assay [7] has as its system MDA-MB-231 (Breast). Put plainly: MTT antiproliferative assay, 72 h. Particulars: Homo sapiens, MDA-MB-231, 72 h, read-out: IC50 values. An outline of the steps:
as §1

As a reminder, the IC50 is the concentration that inhibits the measured activity by half. Regarding `CC(=O)N(O)CCCCCNC(=O)CCC(=O)N(O)CCCCCNC(=O)CCC(=O)N(O)CCCCCN` [DFO, desferrioxamine], the concentration for half-maximal inhibition (IC50) in assay [1] was 3.83 ± 0.02 µM; in assay [2], 2.4 ± 0.1 µM; in assay [3], 9 ± 1 µM; in assay [4], 3.7 ± 0.3 µM; in assay [5], 21 ± 2 µM; in assay [6], 2 to 20 µM. Further, the half-inhibitory concentration (IC50) in assay [7] was 5.8 ± 0.4 µM.
